Series [1] in a line: folding enthalpy; higher = less favourable; fluorescence melt of hairpins on a sequencing array, two-state fit. The settings on record: sodium 0.088 M. The gist of the method: (§1)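 With Cy3 and quencher oligos annealed, library hairpins on a sequenced MiSeq flow cell were imaged for Cy3 fluorescence in 50 mM Na-HEPES pH 8.0, 25 mM NaCl, in 2.5 °C steps up to 60 °C. Melting temperature and folding enthalpy were derived from bootstrapped two-state fits of signals normalised to pre-quench Cy3 and to control constructs. Four replicates were combined by inverse variance, with fitted temperatures raised by 9.35 °C to match UV melts.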

Series [2] can be described thus: melting temperature; fluorescence melt of hairpins on a sequencing array, two-state fit, raised by 9.35 °C to match UV melts. The settings on record: sodium 0.088 M. In short, it runs like this: as §1

On to GTCCAGCGAAAGCTCGAC (((.(((....))).))), for which the folding enthalpy in series [1] is -20.7 kcal/mol. Further, the Tm in series [2] was found to be 43.2 °C.

Take GTTAACCGAAAGGTAAAC (((.(((....))).))): the folding enthalpy in series [1] was -25.2 kcal/mol. In addition, the Tm in series [2] stood at 41.9 °C.

As for GATCACGGTGTGATC ((((((...)))))), the folding enthalpy in series [1] is -30.5 kcal/mol. For the same sequence, the Tm in series [2] stood at 61.3 °C.

For the sequence GTGGACGAAAGTCGTCAC ((((((....)))..))), the folding enthalpy in series [1] is -16.3 kcal/mol. Also, in series [2], the Tm turned out to be 40.1 °C.

Regarding GGACGCCCGAAAGGGTCC (((..(((....)))))), in series [1], the folding enthalpy is -16.2 kcal/mol. Moreover, the Tm in series [2] worked out at 43.2 °C.

Turning to CGCGGACGATTCCGCG ((((((....)))))), the folding enthalpy in series [1] was -29.1 kcal/mol. Also, the Tm in series [2] came to 69 °C.

For the sequence GATCGGGGGCCGATC ((((((...)))))), the folding enthalpy in series [1] is -40.8 kcal/mol. For the same sequence, the Tm in series [2] stood at 54.9 °C.

As to GCCCCTCGAAAGAGTGGC (((.(((....))).))), the folding enthalpy in series [1] was -38 kcal/mol. The Tm in series [2] came out at 52.6 °C.

Turning to GATCCCAGTAGGGATC ((((((....)))))), in series [1], the folding enthalpy is -35 kcal/mol. Moreover, the Tm in series [2] amounted to 66 °C.

As for GGCGTCGGAAACGGCGTC (.((.((....)).)).), the folding enthalpy in series [1] was -27.7 kcal/mol. In addition, in series [2], the Tm amounted to 53.9 °C.

On to GAGGTCCGAAAGGACTC (((.(((....)))))), for which the folding enthalpy in series [1] was -11.9 kcal/mol. Besides, the Tm in series [2] is 47.9 °C.

GGCAAGCGAAAGCTAGCC (((.(((....))).))): the folding enthalpy in series [1] is -35.9 kcal/mol. For the same sequence, the Tm in series [2] is 63.4 °C.

Turning to GTCAGTGGAAACACCGAC (((.(((....))).))), the folding enthalpy in series [1] is -26.9 kcal/mol. For the same sequence, the Tm in series [2] came out at 40.4 °C.

Regarding GGTTCGCGAAAGCGCACC (((.(((....))).))), in series [1], the folding enthalpy is -29.5 kcal/mol. Moreover, the Tm in series [2] stood at 55.4 °C.

Regarding GACGGCGAAAGCCAAGTC ((((((....)))..))), the folding enthalpy in series [1] is -18.5 kcal/mol. Further, the Tm in series [2] stood at 49 °C.

Regarding GCCCGGGGAAACTCGGGC (((((.(....).))))), the folding enthalpy in series [1] was -37.5 kcal/mol. Moreover, in series [2], the Tm is 67.2 °C.

Turning to GCCTAAGCGAAAGCTGGC (((..(((....)))))), in series [1], the folding enthalpy was -24.3 kcal/mol. For the same sequence, in series [2], the Tm stood at 52.3 °C.

As for GATCTTGGTCAAGATC ((((((....)))))), the folding enthalpy in series [1] is -36.8 kcal/mol. In addition, the Tm in series [2] came to 48.9 °C.

For GATCGCCAAGCGATC ((((((...)))))), the folding enthalpy in series [1] is -29.8 kcal/mol. Also, the Tm in series [2] worked out at 67.5 °C.

Consider GATCTTCCCAAAGATC ((((((....)))))), for which the folding enthalpy in series [1] is -32.6 kcal/mol. The Tm in series [2] came out at 45.5 °C.

Consider CGATTCGGAAACGAGTCG (((.(((....))).))), for which the folding enthalpy in series [1] was -43.6 kcal/mol. For the same sequence, the Tm in series [2] is 50.8 °C.

On to GGATGCACGAAAGTGTCC (((..(((....)))))), for which the folding enthalpy in series [1] was -14 kcal/mol. The Tm in series [2] stood at 30.8 °C.

Turning to GTGGCCGAAAGGCGTCAC ((((((....)))..))), the folding enthalpy in series [1] was -12.2 kcal/mol. For the same sequence, the Tm in series [2] is 43.5 °C.

Turning to GATCCCATACGGGATC ((((((....)))))), the folding enthalpy in series [1] is -38.5 kcal/mol. Besides, in series [2], the Tm was determined as 64.6 °C.

For the sequence GGGGATGGAAACATCCTC (.(((((....))))).), in series [1], the folding enthalpy is -24.4 kcal/mol. The Tm in series [2] is 52.4 °C.

Regarding GAGACACGAAAGTGCCTC (((.(((....))).))), in series [1], the folding enthalpy was -33.4 kcal/mol. Moreover, the Tm in series [2] stood at 51.3 °C.

For GCGATCGAAAGATCCCGC ((((((....)))..))), the folding enthalpy in series [1] is -17.7 kcal/mol. The Tm in series [2] was 37.1 °C.

On to GGTCATGGAAACGTGATC (.(((.(....).))).), for which, in series [1], the folding enthalpy was -20 kcal/mol. Besides, the Tm in series [2] worked out at 35.5 °C.

Consider GCCATGCGAAAGCAGAGC ((..(((....)))..)), for which the folding enthalpy in series [1] is -17.9 kcal/mol. Moreover, the Tm in series [2] was determined as 44.6 °C.

In the case of GCGTGGCGAAAGCCGAGC ((..(((....)))..)), the folding enthalpy in series [1] was -25.8 kcal/mol. Besides, the Tm in series [2] turned out to be 66.4 °C.

With GTTGGAGGAAACTTCAGC (.((.((....)).)).), the folding enthalpy in series [1] was -12.7 kcal/mol. Moreover, the Tm in series [2] is 30.5 °C.

Take GTCGAGAAATCGAC (((((....))))): in series [1], the folding enthalpy is -26.8 kcal/mol. In addition, in series [2], the Tm came to 55.5 °C.

For the sequence GTGCATGGAAACATACAC (((.(((....))).))), in series [1], the folding enthalpy is -35 kcal/mol. Moreover, the Tm in series [2] turned out to be 39.3 °C.

GCACGGCGAAAGCGCTGC (((..((....))..))): the folding enthalpy in series [1] is -17.5 kcal/mol. Moreover, in series [2], the Tm is 52 °C.

Regarding GCGGCGCGAAAGCAGCGC (((..((....))..))), the folding enthalpy in series [1] was -27.4 kcal/mol. Also, the Tm in series [2] is 68.1 °C.

Take GAGATAGAAATATCTC ((((((....)))))): the folding enthalpy in series [1] is -26.9 kcal/mol. Besides, in series [2], the Tm amounted to 39 °C.

As to GCAGTGGGAAACCGTTGC (((..((....))..))), in series [1], the folding enthalpy was -19.4 kcal/mol. Moreover, the Tm in series [2] worked out at 38.1 °C.
